Data set [1] is described as follows: Aqueous solubility of the compound by HPLC analysis. Format: physicochemical. The settings on record: water. Summed up:
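Solubility determined by HPLC measurement of the concentration in saturated aqueous solutions of the compounds.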

Data set [2] addresses MAP kinase-activated protein kinase 2 (Homo sapiens, UniProt P49137). Description: Inhibition of MAPKAPK2 at 30 uM by microfluidic mobility shift assay. The essentials: (§1)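 Single-concentration screen, singlicate, 30 uM final (diluted from 1 mM DMSO solutions), fluorescently tagged peptide substrate appropriate to each kinase, ATP at apparent Km for each protein. Phosphorylated and unphosphorylated peptides separated electrophoretically; conversion is the phosphorylated peak area over the sum of both peaks. No-inhibitor and no-ATP controls; H89 reference on each plate.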

Data set [3] concerns the target T1, Aurora kinase A (Homo sapiens) (UniProt O14965).
T1 sequence (whole entry): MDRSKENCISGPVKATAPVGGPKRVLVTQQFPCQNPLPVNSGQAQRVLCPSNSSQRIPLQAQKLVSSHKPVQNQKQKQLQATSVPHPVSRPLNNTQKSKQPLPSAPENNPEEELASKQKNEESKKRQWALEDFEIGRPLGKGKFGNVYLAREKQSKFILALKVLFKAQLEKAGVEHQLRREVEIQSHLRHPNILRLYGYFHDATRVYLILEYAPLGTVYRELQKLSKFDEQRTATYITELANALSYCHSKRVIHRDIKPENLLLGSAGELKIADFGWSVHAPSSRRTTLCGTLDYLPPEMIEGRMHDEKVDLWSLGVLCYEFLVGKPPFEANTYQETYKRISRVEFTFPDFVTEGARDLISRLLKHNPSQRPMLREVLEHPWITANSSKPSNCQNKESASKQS
Description: Inhibition of AurA at 30 uM by microfluidic mobility shift assay. Summed up:
as §1

The target in data set [4] is T2, MAP kinase-activated protein kinase 5 (Homo sapiens) (UniProt Q8IW41).
T2 sequence (whole entry): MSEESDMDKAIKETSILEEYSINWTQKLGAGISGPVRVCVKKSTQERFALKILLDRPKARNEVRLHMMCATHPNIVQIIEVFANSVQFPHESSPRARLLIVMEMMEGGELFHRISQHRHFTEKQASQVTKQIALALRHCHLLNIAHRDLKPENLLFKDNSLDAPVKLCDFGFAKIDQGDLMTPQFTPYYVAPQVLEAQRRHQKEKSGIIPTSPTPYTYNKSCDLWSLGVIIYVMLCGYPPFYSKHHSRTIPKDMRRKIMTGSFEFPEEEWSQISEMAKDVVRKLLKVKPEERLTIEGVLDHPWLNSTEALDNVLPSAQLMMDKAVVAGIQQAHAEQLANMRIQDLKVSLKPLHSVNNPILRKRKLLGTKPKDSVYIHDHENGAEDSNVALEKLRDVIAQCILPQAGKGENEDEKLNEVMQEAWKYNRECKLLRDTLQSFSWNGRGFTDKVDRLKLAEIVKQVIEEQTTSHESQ
Description: Inhibition of PRAK1 at 30 uM by microfluidic mobility shift assay. The essentials:
as §1

For data set [5], the target named is Mitogen-activated protein kinase 3 (Homo sapiens) (UniProt P27361). Description: Inhibition of ERK1 at 30 uM by microfluidic mobility shift assay. Summed up: as §1
Chain of Mitogen-activated protein kinase 3 (Homo sapiens) (P27361 whole entry): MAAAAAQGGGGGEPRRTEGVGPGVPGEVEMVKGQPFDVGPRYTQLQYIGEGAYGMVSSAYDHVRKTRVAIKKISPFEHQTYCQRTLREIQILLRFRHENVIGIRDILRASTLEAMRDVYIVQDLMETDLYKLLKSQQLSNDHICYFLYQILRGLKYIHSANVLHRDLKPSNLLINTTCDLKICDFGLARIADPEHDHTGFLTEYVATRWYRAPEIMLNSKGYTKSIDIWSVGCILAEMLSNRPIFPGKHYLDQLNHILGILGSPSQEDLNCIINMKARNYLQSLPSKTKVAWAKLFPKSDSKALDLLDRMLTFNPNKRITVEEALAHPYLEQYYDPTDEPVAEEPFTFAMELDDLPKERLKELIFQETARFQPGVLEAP
Data set [6] concerns the target T3, Serine/threonine-protein kinase D2 (Homo sapiens) (UniProt Q9BZL6).
T3 sequence (whole entry): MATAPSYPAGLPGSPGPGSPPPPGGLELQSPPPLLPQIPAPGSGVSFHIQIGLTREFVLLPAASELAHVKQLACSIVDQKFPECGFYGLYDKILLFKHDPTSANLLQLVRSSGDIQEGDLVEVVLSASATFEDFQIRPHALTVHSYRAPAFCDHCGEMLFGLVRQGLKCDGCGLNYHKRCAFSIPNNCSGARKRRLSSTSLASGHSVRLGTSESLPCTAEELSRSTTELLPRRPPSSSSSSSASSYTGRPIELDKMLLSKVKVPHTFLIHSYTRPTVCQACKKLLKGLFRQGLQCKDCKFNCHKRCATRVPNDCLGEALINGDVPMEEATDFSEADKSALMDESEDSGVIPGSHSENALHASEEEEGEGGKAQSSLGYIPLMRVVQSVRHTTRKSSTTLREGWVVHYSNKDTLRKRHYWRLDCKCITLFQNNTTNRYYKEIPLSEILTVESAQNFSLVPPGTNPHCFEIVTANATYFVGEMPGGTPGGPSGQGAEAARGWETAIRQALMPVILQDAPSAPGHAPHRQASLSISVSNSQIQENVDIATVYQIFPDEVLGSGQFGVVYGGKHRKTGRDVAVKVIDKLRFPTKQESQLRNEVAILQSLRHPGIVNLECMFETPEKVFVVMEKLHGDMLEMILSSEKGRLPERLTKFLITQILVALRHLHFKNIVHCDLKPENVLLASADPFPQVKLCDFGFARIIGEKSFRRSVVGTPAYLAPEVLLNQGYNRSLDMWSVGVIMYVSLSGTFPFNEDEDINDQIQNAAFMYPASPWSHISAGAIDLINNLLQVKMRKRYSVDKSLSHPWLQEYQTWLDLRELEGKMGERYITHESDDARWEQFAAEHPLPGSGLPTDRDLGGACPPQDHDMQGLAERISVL
Put plainly: Inhibition of PKD2 at 30 uM by microfluidic mobility shift assay. Summed up: as §1

The target in data set [7] is T4, Serine/threonine-protein kinase Chk1 (Homo sapiens) (UniProt O14757).
T4 sequence (whole entry): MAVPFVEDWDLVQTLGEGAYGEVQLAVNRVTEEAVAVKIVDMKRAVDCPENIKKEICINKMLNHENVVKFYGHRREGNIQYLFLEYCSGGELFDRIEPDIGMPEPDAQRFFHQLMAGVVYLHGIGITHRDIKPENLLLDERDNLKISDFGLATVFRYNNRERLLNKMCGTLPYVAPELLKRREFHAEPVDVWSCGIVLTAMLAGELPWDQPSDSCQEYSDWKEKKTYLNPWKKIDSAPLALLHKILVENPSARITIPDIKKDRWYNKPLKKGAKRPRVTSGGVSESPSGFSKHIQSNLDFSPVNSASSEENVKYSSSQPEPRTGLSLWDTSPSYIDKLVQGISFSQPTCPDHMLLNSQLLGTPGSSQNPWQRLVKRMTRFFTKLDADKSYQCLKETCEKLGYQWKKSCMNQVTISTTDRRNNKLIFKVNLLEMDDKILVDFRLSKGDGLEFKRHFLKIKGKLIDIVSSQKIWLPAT
Description: Inhibition of CHK1 at 30 uM by microfluidic mobility shift assay. Summed up: as §1

The target of data set [8] is Tyrosine-protein kinase ABL1 (Homo sapiens, UniProt P00519). Description: Inhibition of ABL at 30 uM by microfluidic mobility shift assay. Summed up:
as §1

Data set [9] concerns the target Tyrosine-protein kinase Fyn (Homo sapiens, UniProt P06241). Put plainly: Inhibition of FYN at 30 uM by microfluidic mobility shift assay. The essentials:
as §1

In data set [10] the target is Tyrosine-protein kinase Lyn (Homo sapiens, UniProt P07948). Put plainly: Inhibition of LYN at 30 uM by microfluidic mobility shift assay. Summed up: as §1
In data set [11] the target is Serine/threonine-protein kinase Chk2 (Homo sapiens, UniProt O96017). Description: Inhibition of CHK2 at 30 uM by microfluidic mobility shift assay. The essentials: as §1
Data set [12] concerns the target Tyrosine-protein kinase Lck (Homo sapiens, UniProt P06239). Description: Inhibition of LCK at 30 uM by microfluidic mobility shift assay. Summed up: as §1
In data set [13] the target is Proto-oncogene tyrosine-protein kinase Src (Homo sapiens, UniProt P12931). Put plainly: Inhibition of SRC at 30 uM by microfluidic mobility shift assay. The essentials:
as §1

Data set [14] concerns the target Glycogen synthase kinase-3 beta (Homo sapiens) (UniProt P49841). Description: Inhibition of GSK3B at 30 uM by microfluidic mobility shift assay. Summed up:
as §1

Data set [15] addresses Mitogen-activated protein kinase 1 (Homo sapiens) (UniProt P28482). Put plainly: Inhibition of ERK2 at 30 uM by microfluidic mobility shift assay. The essentials:
as §1

The nature of data set [16]: Inhibition of PKA at 30 uM by microfluidic mobility shift assay. The essentials: as §1
Data set [17] has as its target RAC-beta serine/threonine-protein kinase (Homo sapiens) (UniProt P31751). Description: Inhibition of AKT2 at 30 uM by microfluidic mobility shift assay. Summed up:
as §1

Data set [18] concerns the target Insulin receptor (Homo sapiens) (UniProt P06213). Put plainly: Inhibition of INSR at 30 uM by microfluidic mobility shift assay. The essentials:
as §1

For data set [19], the target named is Mitogen-activated protein kinase 14 (Homo sapiens, UniProt Q16539). Description: Inhibition of p38alpha at 30 uM by microfluidic mobility shift assay. Summed up:
as §1

In data set [20] the target is RAC-alpha serine/threonine-protein kinase (Homo sapiens) (UniProt P31749). Put plainly: Inhibition of AKT1 at 30 uM by microfluidic mobility shift assay. The essentials:
as §1

Data set [21] has as its target Ribosomal protein S6 kinase alpha-5 (Homo sapiens) (UniProt O75582). Put plainly: Inhibition of MSK1 at 30 uM by microfluidic mobility shift assay. Summed up: as §1
Data set [22] concerns the target T5, Protein kinase C zeta type (Homo sapiens) (UniProt Q05513).
T5 sequence (whole entry): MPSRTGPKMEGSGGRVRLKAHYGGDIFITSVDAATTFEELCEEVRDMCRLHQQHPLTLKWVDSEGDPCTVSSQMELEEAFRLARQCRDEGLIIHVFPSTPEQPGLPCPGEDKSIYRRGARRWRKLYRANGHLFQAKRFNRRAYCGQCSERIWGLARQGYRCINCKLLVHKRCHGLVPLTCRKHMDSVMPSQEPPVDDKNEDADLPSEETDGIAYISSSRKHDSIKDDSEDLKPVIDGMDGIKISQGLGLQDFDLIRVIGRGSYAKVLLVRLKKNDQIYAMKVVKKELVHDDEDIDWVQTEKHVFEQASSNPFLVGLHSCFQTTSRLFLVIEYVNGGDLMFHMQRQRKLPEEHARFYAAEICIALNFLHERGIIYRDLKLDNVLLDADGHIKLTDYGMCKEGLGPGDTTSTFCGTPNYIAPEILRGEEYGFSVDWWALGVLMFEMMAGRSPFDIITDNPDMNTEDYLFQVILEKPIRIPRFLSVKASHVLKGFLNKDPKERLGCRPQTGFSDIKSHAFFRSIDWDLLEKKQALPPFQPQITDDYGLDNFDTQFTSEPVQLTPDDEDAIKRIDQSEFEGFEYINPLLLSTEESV
Description: Inhibition of PKCz at 30 uM by microfluidic mobility shift assay. Summed up: as §1

Data set [23] deals with Ribosomal protein S6 kinase alpha-1 (Homo sapiens) (UniProt Q15418). Description: Inhibition of RSK1 at 30 uM by microfluidic mobility shift assay. Summed up: as §1

SMILES strings stand for the structures. In brackets after ≈: the same amount, converted by molar mass.

We go through three molecules from ChEMBL document CHEMBL1811853, “Design and evaluation of 3-aminopyrazolopyridinone kinase inhibitors inspired by the natural product indirubin” (Bioorg Med Chem, 2011).

Chain of Ribosomal protein S6 kinase alpha-5 (Homo sapiens) (O75582 whole entry, looked up): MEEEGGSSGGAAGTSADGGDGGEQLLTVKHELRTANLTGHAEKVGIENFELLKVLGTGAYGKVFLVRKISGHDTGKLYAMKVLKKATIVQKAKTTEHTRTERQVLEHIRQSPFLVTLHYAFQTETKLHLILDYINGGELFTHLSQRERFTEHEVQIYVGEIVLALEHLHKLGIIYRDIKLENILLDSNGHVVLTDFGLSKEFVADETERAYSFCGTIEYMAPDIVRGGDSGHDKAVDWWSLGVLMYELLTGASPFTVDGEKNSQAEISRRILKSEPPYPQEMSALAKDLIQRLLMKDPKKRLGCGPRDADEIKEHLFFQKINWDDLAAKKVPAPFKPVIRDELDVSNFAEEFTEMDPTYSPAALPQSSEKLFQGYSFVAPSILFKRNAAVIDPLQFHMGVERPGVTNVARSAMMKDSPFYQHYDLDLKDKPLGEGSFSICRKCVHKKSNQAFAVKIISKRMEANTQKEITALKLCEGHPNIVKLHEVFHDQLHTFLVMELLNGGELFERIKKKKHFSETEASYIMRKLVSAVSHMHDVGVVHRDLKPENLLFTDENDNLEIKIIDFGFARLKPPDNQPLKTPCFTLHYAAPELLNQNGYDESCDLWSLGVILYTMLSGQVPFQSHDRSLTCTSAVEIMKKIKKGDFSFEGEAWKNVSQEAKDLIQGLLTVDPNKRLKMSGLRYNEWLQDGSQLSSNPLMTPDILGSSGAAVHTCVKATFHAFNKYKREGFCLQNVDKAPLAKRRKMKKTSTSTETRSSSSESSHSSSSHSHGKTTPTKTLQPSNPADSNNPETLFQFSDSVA
Chain of RAC-alpha serine/threonine-protein kinase (Homo sapiens) (P31749 whole entry): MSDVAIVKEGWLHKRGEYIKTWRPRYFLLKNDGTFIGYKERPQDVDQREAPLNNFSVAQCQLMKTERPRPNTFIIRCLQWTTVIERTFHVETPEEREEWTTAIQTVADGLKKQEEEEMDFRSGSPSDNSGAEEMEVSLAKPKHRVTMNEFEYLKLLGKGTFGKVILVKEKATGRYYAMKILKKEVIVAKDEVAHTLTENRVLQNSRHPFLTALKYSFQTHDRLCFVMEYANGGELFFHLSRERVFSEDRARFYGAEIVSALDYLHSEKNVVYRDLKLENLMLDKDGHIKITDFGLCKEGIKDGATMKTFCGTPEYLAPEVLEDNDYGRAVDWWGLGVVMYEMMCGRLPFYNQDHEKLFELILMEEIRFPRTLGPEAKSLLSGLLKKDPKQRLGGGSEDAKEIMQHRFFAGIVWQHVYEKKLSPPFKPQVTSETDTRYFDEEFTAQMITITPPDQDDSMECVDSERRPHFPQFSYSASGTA
Chain of Insulin receptor (Homo sapiens) (P06213 28-758 limits assumed): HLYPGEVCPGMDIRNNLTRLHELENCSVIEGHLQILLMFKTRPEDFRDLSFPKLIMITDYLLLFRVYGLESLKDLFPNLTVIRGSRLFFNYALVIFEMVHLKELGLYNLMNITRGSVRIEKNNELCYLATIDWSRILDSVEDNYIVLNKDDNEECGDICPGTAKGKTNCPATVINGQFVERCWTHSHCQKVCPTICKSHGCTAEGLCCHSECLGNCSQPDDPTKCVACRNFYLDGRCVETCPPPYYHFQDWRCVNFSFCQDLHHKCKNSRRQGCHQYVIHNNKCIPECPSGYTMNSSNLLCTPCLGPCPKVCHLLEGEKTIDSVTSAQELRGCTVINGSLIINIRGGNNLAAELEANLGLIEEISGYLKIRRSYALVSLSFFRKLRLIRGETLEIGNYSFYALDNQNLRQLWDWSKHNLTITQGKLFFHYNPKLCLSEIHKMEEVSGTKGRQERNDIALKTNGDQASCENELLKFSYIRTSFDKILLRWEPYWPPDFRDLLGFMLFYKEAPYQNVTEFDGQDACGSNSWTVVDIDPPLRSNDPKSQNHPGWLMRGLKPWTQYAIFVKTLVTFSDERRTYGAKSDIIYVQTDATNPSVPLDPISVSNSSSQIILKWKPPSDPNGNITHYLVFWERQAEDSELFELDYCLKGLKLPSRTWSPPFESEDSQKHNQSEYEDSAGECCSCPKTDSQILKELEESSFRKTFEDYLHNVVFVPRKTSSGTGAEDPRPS
Chain of Insulin receptor (Homo sapiens) (P06213 763-1382 limits assumed): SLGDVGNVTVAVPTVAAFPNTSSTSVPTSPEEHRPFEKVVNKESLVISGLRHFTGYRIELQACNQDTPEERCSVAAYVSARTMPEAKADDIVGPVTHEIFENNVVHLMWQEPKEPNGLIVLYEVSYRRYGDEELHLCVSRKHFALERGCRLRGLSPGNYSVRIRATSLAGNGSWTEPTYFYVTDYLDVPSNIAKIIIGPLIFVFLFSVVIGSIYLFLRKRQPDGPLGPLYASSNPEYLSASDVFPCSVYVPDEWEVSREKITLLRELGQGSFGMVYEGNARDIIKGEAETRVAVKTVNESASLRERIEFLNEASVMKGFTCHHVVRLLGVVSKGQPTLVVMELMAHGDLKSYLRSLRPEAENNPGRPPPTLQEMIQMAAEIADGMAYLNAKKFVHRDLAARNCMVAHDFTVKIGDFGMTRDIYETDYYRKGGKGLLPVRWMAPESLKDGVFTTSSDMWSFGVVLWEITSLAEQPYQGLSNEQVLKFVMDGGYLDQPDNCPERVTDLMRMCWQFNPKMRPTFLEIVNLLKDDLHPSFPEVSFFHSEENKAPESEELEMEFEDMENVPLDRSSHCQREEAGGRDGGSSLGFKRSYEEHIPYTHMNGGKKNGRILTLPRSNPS
Chain of Tyrosine-protein kinase Lck (P06239 2-509 limits assumed): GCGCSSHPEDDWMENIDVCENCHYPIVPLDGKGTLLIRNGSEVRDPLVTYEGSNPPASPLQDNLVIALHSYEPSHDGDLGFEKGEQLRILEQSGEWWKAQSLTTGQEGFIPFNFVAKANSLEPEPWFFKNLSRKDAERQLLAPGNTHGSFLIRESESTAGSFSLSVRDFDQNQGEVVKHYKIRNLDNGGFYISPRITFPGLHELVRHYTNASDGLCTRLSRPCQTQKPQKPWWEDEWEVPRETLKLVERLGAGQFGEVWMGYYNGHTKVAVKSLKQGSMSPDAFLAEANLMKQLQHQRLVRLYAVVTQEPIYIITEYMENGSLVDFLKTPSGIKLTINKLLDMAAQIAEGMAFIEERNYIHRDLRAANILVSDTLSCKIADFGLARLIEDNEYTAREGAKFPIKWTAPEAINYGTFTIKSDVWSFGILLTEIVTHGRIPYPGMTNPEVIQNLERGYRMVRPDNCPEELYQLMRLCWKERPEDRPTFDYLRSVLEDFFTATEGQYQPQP
Chain of Mitogen-activated protein kinase 1 (Homo sapiens) (P28482 whole entry): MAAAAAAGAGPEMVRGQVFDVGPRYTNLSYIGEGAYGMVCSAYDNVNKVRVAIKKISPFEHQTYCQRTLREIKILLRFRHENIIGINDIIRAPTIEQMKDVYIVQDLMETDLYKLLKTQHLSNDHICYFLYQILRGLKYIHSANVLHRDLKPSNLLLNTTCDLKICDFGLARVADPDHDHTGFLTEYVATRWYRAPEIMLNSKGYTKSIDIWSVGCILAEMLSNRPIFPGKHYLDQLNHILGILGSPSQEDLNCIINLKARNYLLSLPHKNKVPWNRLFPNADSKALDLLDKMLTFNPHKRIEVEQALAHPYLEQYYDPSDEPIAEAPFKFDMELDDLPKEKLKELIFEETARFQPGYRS
Chain of Mitogen-activated protein kinase 14 (Q16539 whole entry): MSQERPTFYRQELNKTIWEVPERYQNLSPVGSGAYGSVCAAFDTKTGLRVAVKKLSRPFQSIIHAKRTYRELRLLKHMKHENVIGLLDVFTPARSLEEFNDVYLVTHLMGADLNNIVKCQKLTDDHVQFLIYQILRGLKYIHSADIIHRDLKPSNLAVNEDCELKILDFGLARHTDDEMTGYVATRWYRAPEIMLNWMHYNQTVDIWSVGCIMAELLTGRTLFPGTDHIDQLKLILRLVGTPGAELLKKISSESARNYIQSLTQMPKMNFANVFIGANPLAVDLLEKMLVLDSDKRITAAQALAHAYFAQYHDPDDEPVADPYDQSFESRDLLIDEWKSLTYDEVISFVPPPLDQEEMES
Chain of RAC-beta serine/threonine-protein kinase (Homo sapiens) (P31751 whole entry): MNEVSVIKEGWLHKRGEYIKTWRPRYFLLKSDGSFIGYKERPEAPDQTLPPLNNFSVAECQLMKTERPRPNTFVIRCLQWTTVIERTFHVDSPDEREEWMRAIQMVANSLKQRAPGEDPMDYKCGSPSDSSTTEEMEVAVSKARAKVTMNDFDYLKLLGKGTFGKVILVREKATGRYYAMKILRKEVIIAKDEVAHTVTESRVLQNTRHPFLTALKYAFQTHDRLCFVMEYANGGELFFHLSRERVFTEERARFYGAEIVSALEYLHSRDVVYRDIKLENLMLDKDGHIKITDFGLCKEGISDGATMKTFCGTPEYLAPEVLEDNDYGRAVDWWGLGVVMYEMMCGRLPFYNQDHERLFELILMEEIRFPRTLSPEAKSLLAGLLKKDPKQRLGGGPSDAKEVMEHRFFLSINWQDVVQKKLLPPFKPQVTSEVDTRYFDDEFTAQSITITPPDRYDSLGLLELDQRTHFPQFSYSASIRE

Usually solubility stands for how much of the substance goes into solution per volume. One may read the inhibition as the relative decrease from the control value, in per cent. In [1], `Cc1cc2nn(-c3ccccc3)c(N)c2c(=O)[nH]1` had a solubility of 69 µg/mL (≈ 287 µM). Further, the inhibition is -4% in data set [2]; 6% in data set [3]; 5% in [4]; 7% in data set [5]; -1% in data set [6]; -9% in [7]. The inhibition is 20% in [8]; 22% in [9]; 9% in data set [10]; -4% in [11]; 24% in data set [12]; 26% in [13]. The inhibition was 9% in data set [14]; 7% in data set [15]; -8% in data set [16]; 1% in data set [17]; 4% in data set [18]; 26% in data set [19]. The inhibition worked out at 5% in data set [20] and 4% in data set [21].

The molecule `Cc1[nH]c(=O)c2c(N)n(-c3ccccc3)nc2c1-c1ccccc1` gave a solubility in data set [1] of 7 µg/mL (≈ 22.1 µM). The inhibition in [2] is 9%; in data set [3] it was 4%; in data set [22] it was 26%; in data set [23], -2%; in data set [4] it was 6%; in data set [5] it was 14%. Also, the inhibition is -3% in data set [6]; 42% in data set [8]; 62% in data set [9]; 71% in [10]; -1% in data set [11]; 73% in data set [12]. Further, the inhibition is 71% in data set [13]; 16% in data set [14]; 8% in data set [15]; 4% in data set [17]; 10% in [18]; 78% in data set [19]. Also, the inhibition in data set [20] was -8%; in [21] it was 2%.

The molecule `Cn1nc(N)c2cnc(-c3ccccc3)cc21` came in with a solubility in data set [1] of 259 µg/mL (≈ 1150 µM). Moreover, the inhibition is 7% in data set [2]; 33% in data set [3]; 2% in data set [23]; 5% in data set [4]; 9% in data set [5]; 5% in [6]. For the same molecule, the inhibition amounted to 1% in data set [7]; 10% in [8]; 8% in [9]; 7% in data set [10]; 5% in data set [11]; 11% in [12]. Besides, the inhibition in [13] is 7%; in [14] it was 17%; in [15] it was 4%; in data set [16] it was 1%; in data set [17], 6%; in data set [18] it was 9%. Also, the inhibition in data set [19] turned out to be 0%; in [20] it was 4%; in data set [21] it was 4%.
